Test results published in ChEMBL document CHEMBL1154352, “Toll-like receptor 7 selective synthetic oligoribonucleotide agonists: synthesis and structure-activity relationship studies” (J Med Chem, 2009).
Calls of active or inactive are those of the source. No cut-off for these calls is given here.

Tests used:
[1] = test system: PBMC; assay: Immunomodulatory activity in human PBMC assessed as induction of TNFalpha at 50 ug/ml after 24 hrs; type: functional, cell-based
In short: (§1)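 Human PBMCs plated at 5 × 10^6 cells/mL; compounds dissolved in PBS added at various concentrations, 37 °C for 24 h. Supernatant cytokines/chemokines quantified with human Luminex multiplex kit.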

[2] = organism: Homo sapiens; assay: Immunostimulatory activity in human mDC assessed as induction of TNFalpha at 100 ug/ml after 24 hrs; type: functional
In short: (§2)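 Human mDCs isolated from PBMCs by CD19+ B-cell depletion then BDCA1 positive selection; plated at 1 × 10^6 cells/mL, compounds in PBS, 37 °C for 24 h; supernatant cytokines by human Luminex multiplex. Representative of four independent experiments.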

[3] = test system: PBMC; assay: Immunomodulatory activity in human PBMC assessed as induction of MIP1beta at 50 ug/ml after 24 hrs; type: functional, cell-based; in short: as §1
[4] = Metabolic stability in human serum assessed as full length product remaining after 10 mins by HPLC; type: ADME, cell-free; conditions: read-out: Stability
In short: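 About 0.5 A260 units compound in 1% human serum in PBS, 37 °C; aliquot taken at 10 min, analysed by anion-exchange HPLC for percent intact full-length product.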

[5] = test system: PBMC; assay: Immunomodulatory activity in human PBMC assessed as induction of IFNalpha at 50 ug/ml after 24 hrs; type: functional, cell-based; in short: as §1
[6] = organism: Homo sapiens; assay: Immunostimulatory activity in human mDC assessed as induction of IL6 at 100 ug/ml after 24 hrs; type: functional; in short: as §2
[7] = organism: Homo sapiens; assay: Immunostimulatory activity in human pDC assessed as induction of IL6 at 100 ug/ml after 24 hrs; type: functional
In short: (§3)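 Human pDCs plated at 1 × 10^6 cells/mL; compounds in PBS added, 37 °C for 24 h; supernatant cytokines/chemokines by human Luminex multiplex kit.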

[8] = test system: Mus musculus; assay: Immunomodulatory activity in C57BL/6 mouse assessed as induction of IL12 release at 25 mg/kg, sc after 2 hrs by ELISA; type: functional, organism-based; parameters: dose 25 mg/kg
In short: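 Female C57BL/6 wild-type mice, 5–8 weeks old, n=3; compounds given subcutaneously at 10 or 25 mg/kg. Retro-orbital blood at 2 h; serum cytokines by mouse Luminex multiplex or IL-12 ELISA.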

[9] = test system: PBMC; assay: Immunomodulatory activity in human PBMC assessed as induction of MIP1alpha after 24 hrs; type: functional, cell-based; in short: as §1
[10] = test system: PBMC; assay: Immunomodulatory activity in human PBMC assessed as induction of IL12 at 50 ug/ml after 24 hrs; type: functional, cell-based; in short: as §1
[11] = organism: Homo sapiens; assay: Immunostimulatory activity in human pDC assessed as induction of IFNalpha at 100 ug/ml after 24 hrs; type: functional; in short: as §3
[12] = test system: PBMC; assay: Immunomodulatory activity in human PBMC assessed as induction of MIP1alpha at 50 ug/ml after 24 hrs; type: functional, cell-based; in short: as §1
[13] = test system: PBMC; assay: Immunomodulatory activity in human PBMC assessed as induction of IP10 at 50 ug/ml after 24 hrs; type: functional, cell-based; in short: as §1
[14] = organism: Homo sapiens; assay: Immunostimulatory activity in human mDC assessed as induction of IL12 at 100 ug/ml after 24 hrs; type: functional; in short: as §2
[15] = test system: PBMC; assay: Immunomodulatory activity in human PBMC assessed as induction of IL1-beta at 50 ug/ml after 24 hrs; type: functional, cell-based; in short: as §1
[16] = test system: PBMC; assay: Immunomodulatory activity in human PBMC assessed as induction of IL6 at 50 ug/ml after 24 hrs; type: functional, cell-based; in short: as §1
[17] = test system: Splenocyte; assay: Immunomodulatory activity in C57BL/6 mouse splenocytes bearing TLR7 receptor assessed as IL6 release at 100 ug/ml after 24 hrs by ELISA; type: functional, cell-based
In short: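 C57BL/6 splenocytes in RPMI 1640 with 10% FBS, penicillin/streptomycin, 2 mM L-glutamine, plated at 5 × 10^6 cells/mL; compounds in PBS added, 37 °C for 24 h. Supernatant IL-12 and IL-6 by ELISA; representative of three independent experiments.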

[18] = test system: PBMC; assay: Immunomodulatory activity in human PBMC assessed as induction of MCP1 at 50 ug/ml after 24 hrs; type: functional, cell-based; in short: as §1
[19] = organism: Homo sapiens; assay: Immunostimulatory activity in human mDC assessed as induction of IFNalpha at 100 ug/ml after 24 hrs; type: functional; in short: as §2
[20] = organism: Homo sapiens; assay: Ratio of human TLR7 activity to human TLR8 activity
In short: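 TLR7/TLR8 ratio computed from fold NF-κB (SEAP reporter) activation in HEK293 cells stably expressing human TLR7 versus TLR8, compounds at 50 μg/mL, 18 h exposure; representative of three independent experiments.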

[21] = test system: PBMC; assay: Immunomodulatory activity in human PBMC assessed as induction of IL12 at 100 ug/ml after 24 hrs; type: functional, cell-based; in short: as §1
[22] = organism: Homo sapiens; assay: Immunostimulatory activity in human pDC assessed as induction of IP10 at 100 ug/ml after 24 hrs; type: functional; in short: as §3
[23] = organism: Homo sapiens; assay: Immunostimulatory activity in human mDC assessed as induction of IP10 at 100 ug/ml after 24 hrs; type: functional; in short: as §2
[24] = target: T1, Toll-like receptor 9 (Mus musculus) (UniProt Q9EQU3); assay: Activation of mouse TLR9 expressed in HEK293 assessed as induction of NF-kappaB activity reporter gene assay; type: cell-based
T1 sequence (whole entry): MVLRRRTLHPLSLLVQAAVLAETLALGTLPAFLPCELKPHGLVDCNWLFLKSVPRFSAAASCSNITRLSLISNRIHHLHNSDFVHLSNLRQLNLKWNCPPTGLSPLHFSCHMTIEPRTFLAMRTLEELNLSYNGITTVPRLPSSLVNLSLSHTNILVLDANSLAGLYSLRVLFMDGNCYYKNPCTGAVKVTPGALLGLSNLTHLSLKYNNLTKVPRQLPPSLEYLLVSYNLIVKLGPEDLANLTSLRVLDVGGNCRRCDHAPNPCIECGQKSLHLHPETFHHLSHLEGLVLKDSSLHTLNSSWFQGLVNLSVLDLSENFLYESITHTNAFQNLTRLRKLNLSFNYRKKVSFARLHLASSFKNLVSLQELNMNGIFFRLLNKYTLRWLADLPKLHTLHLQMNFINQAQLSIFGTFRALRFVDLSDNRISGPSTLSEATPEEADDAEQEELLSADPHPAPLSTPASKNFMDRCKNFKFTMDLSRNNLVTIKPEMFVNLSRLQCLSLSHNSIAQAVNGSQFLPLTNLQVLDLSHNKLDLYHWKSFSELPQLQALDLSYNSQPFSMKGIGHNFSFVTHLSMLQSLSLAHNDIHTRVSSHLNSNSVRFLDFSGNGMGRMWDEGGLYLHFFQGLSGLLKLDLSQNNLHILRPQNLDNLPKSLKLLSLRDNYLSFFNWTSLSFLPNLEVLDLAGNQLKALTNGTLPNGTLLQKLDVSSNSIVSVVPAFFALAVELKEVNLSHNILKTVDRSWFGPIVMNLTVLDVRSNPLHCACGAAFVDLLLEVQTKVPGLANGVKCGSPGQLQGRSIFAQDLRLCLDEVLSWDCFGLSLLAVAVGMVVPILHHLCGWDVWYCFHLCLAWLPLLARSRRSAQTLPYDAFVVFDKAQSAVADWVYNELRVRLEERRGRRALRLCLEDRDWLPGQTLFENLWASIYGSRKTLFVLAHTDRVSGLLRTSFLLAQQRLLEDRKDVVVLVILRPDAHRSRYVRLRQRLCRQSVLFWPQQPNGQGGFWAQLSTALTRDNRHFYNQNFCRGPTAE

| SMILES | Activity [1] | Activity [2] | Activity [3] | remaining at 10 min [4] | Activity [5] | Activity [6] | Activity [7] | Activity [8] | Activity [9] | Activity [10] | Activity [11] | Activity [12] | Activity [13] | Activity [14] | Activity [15] | Activity [16] | Activity [17] | Activity [18] | Activity [19] | Ratio [20] | also measured |
| --- | --- | --- | --- | --- | --- | --- | --- | --- | --- | --- | --- | --- | --- | --- | --- | --- | --- | --- | --- | --- | --- |
| Nc1ccn([C@@H]2O[C@H](COP(=O)(S)O[C@H]3[C@@H](O)[C@H](n4cnc5c(N)ncnc54)O[C@@H]3COP(=O)(S)O[C@H]3[C@@H](O)[C@H](n4ccc5c(=O)[nH]c(N)nc54)O[C@@H]3COP(=O)(S)O[C@H]3[C@@H](O)[C@H](n4ccc(=O)[nH]c4=O)O[C@@H]3COP(=O)(S)O[C@H]3[C@@H](O)[C@H](n4ccc(=O)[nH]c4=O)O[C@@H]3COP(=O)(S)O[C@H]3[C@@H](O)[C@H](n4cnc5c(N)ncnc54)O[C@@H]3COP(=O)(S)O[C@H]3[C@@H](O)[C@H](n4cnc5c(N)ncnc54)O[C@@H]3CO)[C@@H](OP(=O)(S)OC[C@H]3O[C@@H](n4ccc5c(=O)[nH]c(N)nc54)[C@H](O)[C@@H]3OP(=O)(S)OC[C@H]3O[C@@H](n4ccc(N)nc4=O)[C@H](O)[C@@H]3OP(=O)(S)OC[C@H]3O[C@@H](n4ccc(=O)[nH]c4=O)[C@H](O)[C@@H]3OP(=O)(S)OC[C@H]3O[C@@H](n4ccc(=O)[nH]c4=O)[C@H](O)[C@@H]3OP(=O)(S)OCC(O)COP(=O)(S)O[C@H]3[C@@H](O)[C@H](n4ccc(=O)[nH]c4=O)O[C@@H]3COP(=O)(S)O[C@H]3[C@@H](O)[C@H](n4ccc(=O)[nH]c4=O)O[C@@H]3COP(=O)(S)O[C@H]3[C@@H](O)[C@H](n4ccc(N)nc4=O)O[C@@H]3COP(=O)(S)O[C@H]3[C@@H](O)[C@H](n4ccc5c(=O)[nH]c(N)nc54)O[C@@H]3COP(=O)(S)O[C@H]3[C@@H](O)[C@H](n4ccc(N)nc4=O)O[C@@H]3COP(=O)(S)O[C@H]3[C@@H](O)[C@H](n4cnc5c(N)ncnc54)O[C@@H]3COP(=O)(S)O[C@H]3[C@@H](O)[C@H](n4ccc5c(=O)[nH]c(N)nc54)O[C@@H]3COP(=O)(S)O[C@H]3[C@@H](O)[C@H](n4ccc(=O)[nH]c4=O)O[C@@H]3COP(=O)(S)O[C@H]3[C@@H](O)[C@H](n4ccc(=O)[nH]c4=O)O[C@@H]3COP(=O)(S)O[C@H]3[C@@H](O)[C@H](n4cnc5c(N)ncnc54)O[C@@H]3COP(=O)(S)O[C@H]3[C@@H](O)[C@H](n4cnc5c(N)ncnc54)O[C@@H]3CO)[C@H]2O)c(=O)n1 (stereo partly drawn) | 104 pg/mL | Active | 5500 pg/mL | 80% | 149 pg/mL | Active | Active | Active | Dose-dependent effect | 320 pg/mL | Active | 2230 pg/mL | 453 pg/mL | Active | 117 pg/mL | 1750 pg/mL | Active | 49600 pg/mL | Active | 69.7 | Activity [21]: 340 pg/mL; Activity [22]: Active; Activity [23]: Active; Activity [24]: inactive |
| Nc1ccn([C@@H]2O[C@H](COP(=O)(S)O[C@H]3[C@@H](O)[C@H](n4cnc5c(N)ncnc54)O[C@@H]3CO)[C@@H](OP(=O)(S)OC[C@H]3O[C@@H](n4ccc(=O)[nH]c4=O)[C@H](O)[C@@H]3OP(=O)(S)OC[C@H]3O[C@@H](n4ccc5c(=O)[nH]c(N)nc54)[C@H](O)[C@@H]3OP(=O)(S)OC[C@H]3O[C@@H](n4ccc(N)nc4=O)[C@H](O)[C@@H]3OP(=O)(S)OC[C@H]3O[C@@H](n4ccc5c(=O)[nH]c(N)nc54)[C@H](O)[C@@H]3OP(=O)(S)OC[C@H]3O[C@@H](n4cnc5c(N)ncnc54)[C@H](O)[C@@H]3OP(=O)(S)OC[C@H]3O[C@@H](n4ccc5c(=O)[nH]c(N)nc54)[C@H](O)[C@@H]3OP(=O)(S)OC[C@H]3O[C@@H](n4ccc(N)nc4=O)[C@H](O)[C@@H]3OP(=O)(S)OC[C@H]3O[C@@H](n4ccc(=O)[nH]c4=O)[C@H](O)[C@@H]3OP(=O)(S)OC[C@H]3O[C@@H](n4ccc(=O)[nH]c4=O)[C@H](O)[C@@H]3OP(=O)(S)OCC(O)COP(=O)(S)O[C@H]3[C@@H](O)[C@H](n4ccc(=O)[nH]c4=O)O[C@@H]3COP(=O)(S)O[C@H]3[C@@H](O)[C@H](n4ccc(=O)[nH]c4=O)O[C@@H]3COP(=O)(S)O[C@H]3[C@@H](O)[C@H](n4ccc(N)nc4=O)O[C@@H]3COP(=O)(S)O[C@H]3[C@@H](O)[C@H](n4ccc5c(=O)[nH]c(N)nc54)O[C@@H]3COP(=O)(S)O[C@H]3[C@@H](O)[C@H](n4cnc5c(N)ncnc54)O[C@@H]3COP(=O)(S)O[C@H]3[C@@H](O)[C@H](n4ccc5c(=O)[nH]c(N)nc54)O[C@@H]3COP(=O)(S)O[C@H]3[C@@H](O)[C@H](n4ccc(N)nc4=O)O[C@@H]3COP(=O)(S)O[C@H]3[C@@H](O)[C@H](n4ccc5c(=O)[nH]c(N)nc54)O[C@@H]3COP(=O)(S)O[C@H]3[C@@H](O)[C@H](n4ccc(=O)[nH]c4=O)O[C@@H]3COP(=O)(S)O[C@H]3[C@@H](O)[C@H](n4ccc(N)nc4=O)O[C@@H]3COP(=O)(S)O[C@H]3[C@@H](O)[C@H](n4cnc5c(N)ncnc54)O[C@@H]3CO)[C@H]2O)c(=O)n1 (stereo partly drawn) | 256 pg/mL | Active | 8980 pg/mL | 71% | 266 pg/mL | Active | Active | Active | Dose-dependent effect | 337 pg/mL | Active | 4890 pg/mL | 395 pg/mL | Active | 196 pg/mL | 2580 pg/mL | Active | 51400 pg/mL | Active | 15.9 | Activity [21]: 487 pg/mL; Activity [22]: Active; Activity [23]: Active; Activity [24]: inactive |
